Source: ChEMBL document CHEMBL1149106, “Design, synthesis, and evaluation of aza-peptide epoxides as selective and potent inhibitors of caspases-1, -3, -6, and -8” (J Med Chem, 2004)
Active and inactive are the calls of the source. The rule behind the calls is not given here.

Tests used:
Caspase-3 (Homo sapiens) [1] = target: T1, Caspase-3 (Homo sapiens) (UniProt P42574); assay: Second-order inhibition rate of caspase-3 was determined by progress curve method
T1 sequence (whole entry): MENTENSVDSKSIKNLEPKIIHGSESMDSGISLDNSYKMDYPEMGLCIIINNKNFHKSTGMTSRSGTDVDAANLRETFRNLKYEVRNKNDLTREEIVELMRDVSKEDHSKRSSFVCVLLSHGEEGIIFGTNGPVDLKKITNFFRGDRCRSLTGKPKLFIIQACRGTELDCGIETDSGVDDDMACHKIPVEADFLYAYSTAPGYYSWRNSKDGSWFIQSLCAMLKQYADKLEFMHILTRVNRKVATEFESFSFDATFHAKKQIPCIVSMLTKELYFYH
Method in brief: (§1)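 Caspases-3, -6 and -8 were assayed in 50 mM HEPES, 100 mM NaCl, 0.1% (w/v) CHAPS, 10% (w/v) sucrose and 10 mM DTT, pH 7.4. Substrate: Cbz-DEVD-AFC or Cbz-DEVD-AMC.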

Caspase-6 (Homo sapiens) [2] = target: T2, Caspase-6 (Homo sapiens) (UniProt P55212); assay: Second-order inhibition rate of caspase-6 was determined by progress curve method; method in brief: as §1
T2 sequence (whole entry): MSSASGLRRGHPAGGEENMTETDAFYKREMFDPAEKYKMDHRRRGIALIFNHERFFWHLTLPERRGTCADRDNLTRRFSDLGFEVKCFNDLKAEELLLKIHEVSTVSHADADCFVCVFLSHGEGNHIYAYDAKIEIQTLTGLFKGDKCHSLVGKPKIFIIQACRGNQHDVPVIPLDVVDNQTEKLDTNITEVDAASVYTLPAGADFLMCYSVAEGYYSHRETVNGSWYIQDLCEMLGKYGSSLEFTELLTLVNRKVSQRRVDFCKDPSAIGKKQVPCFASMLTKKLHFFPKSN

Caspase-8 (Homo sapiens) [3] = target: Caspase-8 (Homo sapiens) (UniProt Q14790); assay: Second-order inhibition rate of caspase-8 was determined by progress curve method; method in brief: as §1
Chain of Caspase-8 (Homo sapiens) (Q14790 217-374 limits assumed): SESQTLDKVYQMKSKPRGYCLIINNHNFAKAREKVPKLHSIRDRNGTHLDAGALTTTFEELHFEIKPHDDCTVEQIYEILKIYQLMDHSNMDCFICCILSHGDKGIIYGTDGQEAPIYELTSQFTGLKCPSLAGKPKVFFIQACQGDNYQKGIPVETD
Chain of Caspase-8 (Homo sapiens) (Q14790 385-479 limits assumed): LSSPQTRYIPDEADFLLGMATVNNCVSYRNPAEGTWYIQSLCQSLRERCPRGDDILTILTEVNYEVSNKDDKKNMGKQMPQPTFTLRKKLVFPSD

Caspase-1 (Homo sapiens) = target: T3, Caspase-1 (Homo sapiens) (UniProt P29466); assay: Second-order inhibition rate of caspase-1 was determined by progress curve method
T3 sequence (whole entry): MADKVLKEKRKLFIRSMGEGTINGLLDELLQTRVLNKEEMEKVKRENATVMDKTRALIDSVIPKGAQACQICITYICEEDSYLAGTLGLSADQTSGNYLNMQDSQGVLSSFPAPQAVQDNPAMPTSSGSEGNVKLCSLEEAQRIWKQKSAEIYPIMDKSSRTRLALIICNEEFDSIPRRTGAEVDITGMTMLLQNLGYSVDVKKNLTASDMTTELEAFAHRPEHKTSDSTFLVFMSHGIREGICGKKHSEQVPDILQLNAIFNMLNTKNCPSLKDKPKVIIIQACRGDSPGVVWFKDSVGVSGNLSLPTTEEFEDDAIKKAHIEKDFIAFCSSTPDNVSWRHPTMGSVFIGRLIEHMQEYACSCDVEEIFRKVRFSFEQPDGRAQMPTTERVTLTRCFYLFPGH
Method in brief: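 Caspase-1 assay buffer: 100 mM HEPES, 0.5 mM EDTA, 20% (v/v) glycerol, 5 mM DTT, pH 7.5. Substrate: Ac-YVAD-AMC.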

Caspase-8 (Homo sapiens) [4] = target: Caspase-8 (Homo sapiens) (UniProt Q14790); assay: Second-order inhibition rate of caspase-8 was determined by progress curve method; No inhibition; method in brief: as §1
Caspase-6 (Homo sapiens) [5] = target: T2, Caspase-6 (Homo sapiens); assay: Second-order inhibition rate of caspase-6 was determined by progress curve method; No inhibition; method in brief: as §1
Caspase-3 (Homo sapiens) [6] = target: T1, Caspase-3 (Homo sapiens); assay: Second-order inhibition rate of caspase-3 was determined by progress curve method; No inhibition; method in brief: as §1

k2 (Caspase-3 (Homo sapiens) [1]) [M⁻¹ s⁻¹] | k2 (Caspase-6 (Homo sapiens) [2]) [M⁻¹ s⁻¹] | k2 (Caspase-8 (Homo sapiens) [3]) [M⁻¹ s⁻¹] | k2 (Caspase-1 (Homo sapiens)) [M⁻¹ s⁻¹] | k2 (Caspase-8 (Homo sapiens) [4]) | k2 (Caspase-6 (Homo sapiens) [5]) | k2 (Caspase-3 (Homo sapiens) [6]) | SMILES
3050 | 38200 | 56000 |  |  |  |  | CC[C@H](C)[C@H](NC(=O)OCc1ccccc1)C(=O)N[C@@H](CCC(=O)O)C(=O)N[C@H](C(=O)NN(CC(=O)O)C(=O)[C@@H]1O[C@H]1C(=O)N[C@@H](C)C(=O)NCc1ccccc1)[C@@H](C)O
1110 | 130 | 10100 | 17100 |  |  |  | CC(C)[C@H](NC(=O)CCc1ccccc1)C(=O)N[C@@H](C)C(=O)NN(CC(=O)O)C(=O)[C@H]1O[C@@H]1C(=O)NCCc1ccccc1
625 | 65 | 390 | 32700 |  |  |  | CC(C)[C@H](NC(=O)CCc1ccccc1)C(=O)N[C@@H](C)C(=O)NN(CC(=O)O)C(=O)[C@H]1O[C@@H]1C(=O)N[C@@H](Cc1ccccc1)C(N)=O
87 | 11 | 125 | 3250 |  |  |  | CC(C)[C@H](NC(=O)CCc1ccccc1)C(=O)N[C@@H](C)C(=O)NN(CC(=O)O)C(=O)[C@H]1O[C@@H]1C(=O)N[C@@H](Cc1ccc(O)cc1)C(N)=O
 |  |  | 330 | inactive | inactive | inactive | CC(C)[C@H](NC(=O)CCc1ccccc1)C(=O)N[C@@H](C)C(=O)NN(CC(=O)O)C(=O)[C@@H]1O[C@H]1C(=O)N[C@@H](Cc1ccccc1)C(N)=O
145 |  |  |  | inactive | inactive |  | CC(C)[C@H](NC(=O)OCc1ccccc1)C(=O)NN(CC(=O)O)C(=O)[C@H]1O[C@@H]1c1ccc(Cl)cc1
310 | 44 | 180 |  |  |  |  | CC(C)[C@H](NC(=O)OCc1ccccc1)C(=O)NN(CC(=O)O)C(=O)[C@H]1O[C@@H]1CCc1ccccc1
470 | 25 |  | 1040 |  |  |  | CC(C)[C@H](NC(=O)[C@H](CCC(=O)O)NC(=O)OCc1ccccc1)C(=O)NN(CC(=O)O)C(=O)[C@@H]1O[C@H]1C(=O)N[C@@H](Cc1ccccc1)C(N)=O
 |  |  | 6290 | inactive | inactive | inactive | CCOC(=O)[C@@H]1O[C@H]1C(=O)N(CC(=O)O)NC(=O)[C@H](C)NC(=O)[C@@H](NC(=O)CCc1ccccc1)C(C)C
3520 | 10300 | 72700 | 43500 |  |  |  | CC(C)C[C@H](NC(=O)OCc1ccccc1)C(=O)NC(CCC(=O)O)C(=O)N[C@H](C(=O)NN(CC(=O)O)C(=O)[C@H]1O[C@@H]1C(=O)OCc1ccccc1)[C@@H](C)O (some centres undefined)
3650 | 350 | 1260 |  |  |  |  | CCOC(=O)[C@H]1O[C@@H]1C(=O)N(CC(=O)O)NC(=O)[C@@H](NC(=O)OCc1ccccc1)C(C)C
 |  |  | 1630 | inactive | inactive | inactive | CC(C)[C@H](NC(=O)CCc1ccccc1)C(=O)N[C@@H](C)C(=O)NN(CC(=O)O)C(=O)[C@@H]1O[C@H]1C(=O)NCc1ccccc1
27300 | 3130 | 72700 | 41100 |  |  |  | CC(C)[C@H](NC(=O)[C@H](CCC(=O)O)NC(=O)OCc1ccccc1)C(=O)NN(CC(=O)O)C(=O)[C@H]1O[C@@H]1C(=O)NCCc1ccccc1
1.09e+06 | 6000 | 84400 | 25400 |  |  |  | CC(C)[C@H](NC(=O)C(CCC(=O)O)NC(=O)[C@H](CC(=O)O)NC(=O)OCc1ccccc1)C(=O)NN(CC(=O)O)C(=O)[C@H]1O[C@@H]1C(=O)NCc1ccccc1 (some centres undefined)
3110 | 45400 | 4560 | 13000 |  |  |  | CC[C@H](C)[C@H](NC(=O)OCc1ccccc1)C(=O)N[C@@H](CCC(=O)O)C(=O)N[C@H](C(=O)NN(CC(=O)O)C(=O)[C@@H]1O[C@H]1C(=O)OCc1ccccc1)[C@@H](C)O
420 | 71 | 315 | 26100 |  |  |  | CC(C)C[C@H](NC(=O)[C@H]1O[C@@H]1C(=O)N(CC(=O)O)NC(=O)[C@H](C)NC(=O)[C@@H](NC(=O)CCc1ccccc1)C(C)C)C(N)=O

k2 (Caspase-3 (Homo sapiens) [1]) [M⁻¹ s⁻¹] | k2 (Caspase-6 (Homo sapiens) [2]) [M⁻¹ s⁻¹] | k2 (Caspase-8 (Homo sapiens) [3]) [M⁻¹ s⁻¹] | k2 (Caspase-1 (Homo sapiens)) [M⁻¹ s⁻¹] | k2 (Caspase-8 (Homo sapiens) [4]) | k2 (Caspase-6 (Homo sapiens) [5]) | k2 (Caspase-3 (Homo sapiens) [6]) | SMILES
2110 | 240 | 3780 | 56600 |  |  |  | CC(C)[C@H](NC(=O)CCc1ccccc1)C(=O)N[C@@H](C)C(=O)NN(CC(=O)O)C(=O)[C@H]1O[C@@H]1C(=O)OCCc1ccccc1
1910 | 142 | 6050 |  |  |  |  | CCNC(=O)[C@H]1O[C@@H]1C(=O)N(CC(=O)O)NC(=O)[C@H](C)NC(=O)[C@@H](NC(=O)CCc1ccccc1)C(C)C
6500 | 60100 | 6500 | 18100 |  |  |  | CC[C@H](C)[C@H](NC(=O)OCc1ccccc1)C(=O)N[C@@H](CCC(=O)O)C(=O)N[C@H](C(=O)NN(CC(=O)O)C(=O)[C@@H]1O[C@H]1C(=O)NCc1ccccc1)[C@@H](C)O
1610 | 155 | 9360 | 65900 |  |  |  | CC(C)[C@H](NC(=O)CCc1ccccc1)C(=O)N[C@@H](C)C(=O)NN(CC(=O)O)C(=O)[C@H]1O[C@@H]1C(=O)NCc1ccccc1
1110 | 90 | 370 |  |  |  |  | CC(C)[C@H](NC(=O)OCc1ccccc1)C(=O)NN(CC(=O)O)C(=O)[C@H]1O[C@@H]1C(=O)O
260 | 25 | 140 | 13400 |  |  |  | CC(C)[C@H](NC(=O)CCc1ccccc1)C(=O)N[C@@H](C)C(=O)NN(CC(=O)O)C(=O)[C@H]1O[C@@H]1C(=O)N[C@@H](C)C(=O)NCc1ccccc1
510 | 63 | 4090 | 12200 |  |  |  | CC(C)[C@H](NC(=O)CCc1ccccc1)C(=O)N[C@@H](C)C(=O)NN(CC(=O)O)C(=O)[C@H]1O[C@@H]1C(=O)NCC(O)c1ccccc1 (some centres undefined)
 |  |  | 270 | inactive | inactive | inactive | CC(C)[C@H](NC(=O)CCc1ccccc1)C(=O)N[C@@H](C)C(=O)NN(CC(=O)O)C(=O)[C@@H]1O[C@H]1C(=O)N[C@@H](C)C(=O)NCc1ccccc1
 |  |  | 950 | inactive | inactive | inactive | CC(C)[C@H](NC(=O)CCc1ccccc1)C(=O)N[C@@H](C)C(=O)NN(CC(=O)O)C(=O)[C@@H]1O[C@H]1C(=O)NCCc1ccccc1
 | 15 | 185 | 1860 |  |  | inactive | CC(C)[C@H](NC(=O)CCc1ccccc1)C(=O)N[C@@H](C)C(=O)NN(CC(=O)O)C(=O)[C@@H]1O[C@H]1C(=O)OCc1ccccc1
722000 | 6140 | 29600 | 9250 |  |  |  | CC(C)[C@H](NC(=O)C(CCC(=O)O)NC(=O)[C@H](CC(=O)O)NC(=O)OCc1ccccc1)C(=O)NN(CC(=O)O)C(=O)[C@H]1O[C@@H]1C(=O)N[C@@H](Cc1ccccc1)C(N)=O (some centres undefined)
1.91e+06 | 12700 | 188000 | 54700 |  |  |  | CC(C)[C@H](NC(=O)C(CCC(=O)O)NC(=O)[C@H](CC(=O)O)NC(=O)OCc1ccccc1)C(=O)NN(CC(=O)O)C(=O)[C@H]1O[C@@H]1C(=O)OCc1ccccc1 (some centres undefined)
2550 | 10000 | 53300 |  |  |  |  | CC(C)C[C@H](NC(=O)OCc1ccccc1)C(=O)NC(CCC(=O)O)C(=O)N[C@H](C(=O)NN(CC(=O)O)C(=O)[C@H]1O[C@@H]1C(=O)NCCc1ccccc1)[C@@H](C)O (some centres undefined)
9500 | 86200 | 58500 | 45800 |  |  |  | CC[C@H](C)[C@H](NC(=O)OCc1ccccc1)C(=O)N[C@@H](CCC(=O)O)C(=O)N[C@H](C(=O)NN(CC(=O)O)C(=O)[C@H]1O[C@@H]1C(=O)OCc1ccccc1)[C@@H](C)O
2630 | 34000 | 8800 | 13300 |  |  |  | CCOC(=O)[C@@H]1O[C@H]1C(=O)N(CC(=O)O)NC(=O)[C@@H](NC(=O)[C@H](CCC(=O)O)NC(=O)[C@@H](NC(=O)OCc1ccccc1)[C@@H](C)CC)[C@@H](C)O
1280 | 6660 | 44800 |  |  |  |  | CC(C)C[C@H](NC(=O)OCc1ccccc1)C(=O)NC(CCC(=O)O)C(=O)N[C@H](C(=O)NN(CC(=O)O)C(=O)[C@H]1O[C@@H]1C(=O)N[C@@H](C)C(=O)NCc1ccccc1)[C@@H](C)O (some centres undefined)
